# Measured values published in ChEMBL document CHEMBL1134857, “The synthesis and biological evaluation of a novel series of antimicrobials of the oxazolidinone class” (Bioorg Med Chem Lett, 2002).
# Test system: Streptococcus pneumoniae
# Experiment: Minimum inhibitory concentration measured against Streptococcus pneumoniae
# Assay type: functional
row,SMILES,MIC
1,CC(=O)NC[C@H]1CN(c2ccc(/C=C(\F)c3cccc(C#N)c3)c(F)c2)C(=O)O1,2 µg/mL
2,CC(=O)NC[C@H]1CN(c2ccc(/C=C(\F)c3cncnc3)c(F)c2)C(=O)O1,1 µg/mL
3,CC(=O)NC[C@H]1CN(c2ccc(/C=C(\Br)c3cccc(C#N)c3)c(F)c2)C(=O)O1,0.25 µg/mL
4,CC(=O)NC[C@H]1CN(c2ccc(/C=C(\F)c3cncc(C#N)c3)c(F)c2)C(=O)O1,≤ 0.125 µg/mL
5,CC(=O)NC[C@H]1CN(c2ccc(/C=C(\F)c3cccnc3)c(F)c2)C(=O)O1,0.5 µg/mL
6,CC(=O)NC[C@H]1CN(c2ccc(/C=C(\Br)c3cccc(CO)c3)c(F)c2)C(=O)O1,1 µg/mL
7,CC(=O)NC[C@H]1CN(c2ccc(/C=C(\Br)c3cncc(C#N)c3)c(F)c2)C(=O)O1,≤ 0.125 µg/mL
8,CC(=O)NC[C@H]1CN(c2ccc(/C=C(\Br)c3ccccc3)c(F)c2)C(=O)O1,2 µg/mL

# Test system: Moraxella catarrhalis
# Experiment: Minimum inhibitory concentration measured against Moraxella catarrhalis
# Assay type: functional
row,SMILES,MIC
1,CC(=O)NC[C@H]1CN(c2ccc(/C=C(\F)c3cccc(C#N)c3)c(F)c2)C(=O)O1,> 128 µg/mL
2,CC(=O)NC[C@H]1CN(c2ccc(/C=C(\F)c3cncnc3)c(F)c2)C(=O)O1,4 µg/mL
3,CC(=O)NC[C@H]1CN(c2ccc(/C=C(\Br)c3cccc(C#N)c3)c(F)c2)C(=O)O1,1 µg/mL
4,CC(=O)NC[C@H]1CN(c2ccc(/C=C(\F)c3cncc(C#N)c3)c(F)c2)C(=O)O1,4 µg/mL
5,CC(=O)NC[C@H]1CN(c2ccc(/C=C(\F)c3cccnc3)c(F)c2)C(=O)O1,8 µg/mL
6,CC(=O)NC[C@H]1CN(c2ccc(/C=C(\Br)c3cccc(CO)c3)c(F)c2)C(=O)O1,4 µg/mL
7,CC(=O)NC[C@H]1CN(c2ccc(/C=C(\Br)c3cncc(C#N)c3)c(F)c2)C(=O)O1,2 µg/mL
8,CC(=O)NC[C@H]1CN(c2ccc(/C=C(\Br)c3ccccc3)c(F)c2)C(=O)O1,128 µg/mL
9,CC(=O)NC[C@H]1CN(c2ccc(N3CCOCC3)c(F)c2)C(=O)O1 [LINEZOLID],4 µg/mL

# Test system: Staphylococcus epidermidis
# Experiment: Minimum inhibitory concentration measured against Staphylococcus epidermidis
# Assay type: functional
row,SMILES,MIC
1,CC(=O)NC[C@H]1CN(c2ccc(/C=C(\F)c3cccc(C#N)c3)c(F)c2)C(=O)O1,128 µg/mL
2,CC(=O)NC[C@H]1CN(c2ccc(/C=C(\F)c3cncnc3)c(F)c2)C(=O)O1,1 µg/mL
3,CC(=O)NC[C@H]1CN(c2ccc(/C=C(\Br)c3cccc(C#N)c3)c(F)c2)C(=O)O1,0.125 µg/mL
4,CC(=O)NC[C@H]1CN(c2ccc(/C=C(\F)c3cncc(C#N)c3)c(F)c2)C(=O)O1,0.5 µg/mL
5,CC(=O)NC[C@H]1CN(c2ccc(/C=C(\F)c3cccnc3)c(F)c2)C(=O)O1,0.25 µg/mL
6,CC(=O)NC[C@H]1CN(c2ccc(/C=C(\Br)c3cccc(CO)c3)c(F)c2)C(=O)O1,1 µg/mL
7,CC(=O)NC[C@H]1CN(c2ccc(/C=C(\Br)c3cncc(C#N)c3)c(F)c2)C(=O)O1,0.25 µg/mL
8,CC(=O)NC[C@H]1CN(c2ccc(/C=C(\Br)c3ccccc3)c(F)c2)C(=O)O1,16 µg/mL
9,CC(=O)NC[C@H]1CN(c2ccc(N3CCOCC3)c(F)c2)C(=O)O1 [LINEZOLID],1 µg/mL

# Target: T1, Amine oxidase [flavin-containing] B (Rattus norvegicus, UniProt P19643)
# T1 sequence (P19643 whole entry): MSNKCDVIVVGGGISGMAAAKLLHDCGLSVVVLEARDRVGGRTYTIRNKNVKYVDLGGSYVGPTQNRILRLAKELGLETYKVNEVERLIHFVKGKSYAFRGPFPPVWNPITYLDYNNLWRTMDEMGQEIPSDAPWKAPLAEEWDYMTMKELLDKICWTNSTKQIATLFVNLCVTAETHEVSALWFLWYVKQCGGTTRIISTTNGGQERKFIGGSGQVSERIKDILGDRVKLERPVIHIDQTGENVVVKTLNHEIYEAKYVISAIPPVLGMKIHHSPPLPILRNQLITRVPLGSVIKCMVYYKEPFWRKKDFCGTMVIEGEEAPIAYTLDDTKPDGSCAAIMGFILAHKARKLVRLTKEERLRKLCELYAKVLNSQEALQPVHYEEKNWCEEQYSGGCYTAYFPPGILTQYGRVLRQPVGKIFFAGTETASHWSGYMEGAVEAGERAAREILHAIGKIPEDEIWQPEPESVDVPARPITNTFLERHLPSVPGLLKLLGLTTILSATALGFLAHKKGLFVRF
# Experiment: Compound was evaluated for inhibition of Mono aminoxidase B in rat primary hepatocytes
# Assay type: cell-based, Hepatocyte
row,SMILES,IC50
1,CC(=O)NC[C@H]1CN(c2ccc(N3CCOCC3)c(F)c2)C(=O)O1 [LINEZOLID],17 µM

# Test system: Staphylococcus aureus
# Experiment: Minimum inhibitory concentration measured against Staphylococcus aureus
# Assay type: functional
row,SMILES,MIC
1,CC(=O)NC[C@H]1CN(c2ccc(/C=C(\F)c3cccc(C#N)c3)c(F)c2)C(=O)O1,> 128 µg/mL
2,CC(=O)NC[C@H]1CN(c2ccc(/C=C(\F)c3cncnc3)c(F)c2)C(=O)O1,2 µg/mL
3,CC(=O)NC[C@H]1CN(c2ccc(/C=C(\Br)c3cccc(C#N)c3)c(F)c2)C(=O)O1,0.25 µg/mL
4,CC(=O)NC[C@H]1CN(c2ccc(/C=C(\F)c3cncc(C#N)c3)c(F)c2)C(=O)O1,1 µg/mL
5,CC(=O)NC[C@H]1CN(c2ccc(/C=C(\F)c3cccnc3)c(F)c2)C(=O)O1,4 µg/mL
6,CC(=O)NC[C@H]1CN(c2ccc(/C=C(\Br)c3cccc(CO)c3)c(F)c2)C(=O)O1,2 µg/mL
7,CC(=O)NC[C@H]1CN(c2ccc(/C=C(\Br)c3cncc(C#N)c3)c(F)c2)C(=O)O1,1 µg/mL
8,CC(=O)NC[C@H]1CN(c2ccc(/C=C(\Br)c3ccccc3)c(F)c2)C(=O)O1,16 µg/mL

# Species on record: Rattus norvegicus
# Experiment: Inhibition of mitochondrial protein synthesis (MPS) in rat heart mitochondria
# Assay type: functional
# In short: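 Rat heart mitochondria were incubated at 1 mg/mL protein (Bradford) in buffer with translation components (ADP, amino acids). Incorporation of S35 methionine was followed for 1 h at 30 °C, then quenched with cold 5% TCA/5 mM methionine. Triplicate aliquots were filtered, washed and counted. Compounds were tested at 6–7 concentrations, ≤1% organic. IC50 came from the linear portion of the percent-of-control curve, as the mean of ≥2 experiments.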
row,SMILES,IC50
1,CC(=O)NC[C@H]1CN(c2ccc(/C=C(\F)c3cccc(C#N)c3)c(F)c2)C(=O)O1,> 300 µM
2,CC(=O)NC[C@H]1CN(c2ccc(/C=C(\Br)c3cccc(C#N)c3)c(F)c2)C(=O)O1,24 µM
3,CC(=O)NC[C@H]1CN(c2ccc(/C=C(\F)c3cncc(C#N)c3)c(F)c2)C(=O)O1,< 0.1 µM
4,CC(=O)NC[C@H]1CN(c2ccc(/C=C(\F)c3cccnc3)c(F)c2)C(=O)O1,1.6 µM
5,CC(=O)NC[C@H]1CN(c2ccc(/C=C(\Br)c3cccc(CO)c3)c(F)c2)C(=O)O1,8 µM
6,CC(=O)NC[C@H]1CN(c2ccc(/C=C(\Br)c3cncc(C#N)c3)c(F)c2)C(=O)O1,1.3 µM
7,CC(=O)NC[C@H]1CN(c2ccc(/C=C(\Br)c3ccccc3)c(F)c2)C(=O)O1,> 300 µM
8,CC(=O)NC[C@H]1CN(c2ccc(N3CCOCC3)c(F)c2)C(=O)O1 [LINEZOLID],12 µM

# Target: T1, Amine oxidase [flavin-containing] B
# Experiment: Inhibition of Monoamine oxidase B in rat primary hepatocytes
# Assay type: cell-based, Hepatocyte
row,SMILES,IC50
1,CC(=O)NC[C@H]1CN(c2ccc(/C=C(\F)c3cccc(C#N)c3)c(F)c2)C(=O)O1,> 300 µM
2,CC(=O)NC[C@H]1CN(c2ccc(/C=C(\F)c3cncnc3)c(F)c2)C(=O)O1,475 µM
3,CC(=O)NC[C@H]1CN(c2ccc(/C=C(\Br)c3cccc(C#N)c3)c(F)c2)C(=O)O1,> 150 µM
4,CC(=O)NC[C@H]1CN(c2ccc(/C=C(\F)c3cncc(C#N)c3)c(F)c2)C(=O)O1,> 300 µM
5,CC(=O)NC[C@H]1CN(c2ccc(/C=C(\F)c3cccnc3)c(F)c2)C(=O)O1,98 µM
6,CC(=O)NC[C@H]1CN(c2ccc(/C=C(\Br)c3cccc(CO)c3)c(F)c2)C(=O)O1,> 150 µM
7,CC(=O)NC[C@H]1CN(c2ccc(/C=C(\Br)c3cncc(C#N)c3)c(F)c2)C(=O)O1,> 300 µM
8,CC(=O)NC[C@H]1CN(c2ccc(/C=C(\Br)c3ccccc3)c(F)c2)C(=O)O1,< 9.4 µM

# Test system: Enterococcus faecium
# Experiment: Minimum inhibitory concentration measured against Enterococcus faecium
# Assay type: functional
row,SMILES,MIC
1,CC(=O)NC[C@H]1CN(c2ccc(/C=C(\F)c3cccc(C#N)c3)c(F)c2)C(=O)O1,> 128 µg/mL
2,CC(=O)NC[C@H]1CN(c2ccc(/C=C(\F)c3cncnc3)c(F)c2)C(=O)O1,2 µg/mL
3,CC(=O)NC[C@H]1CN(c2ccc(/C=C(\Br)c3cccc(C#N)c3)c(F)c2)C(=O)O1,0.125 µg/mL
4,CC(=O)NC[C@H]1CN(c2ccc(/C=C(\F)c3cncc(C#N)c3)c(F)c2)C(=O)O1,1 µg/mL
5,CC(=O)NC[C@H]1CN(c2ccc(/C=C(\F)c3cccnc3)c(F)c2)C(=O)O1,1 µg/mL
6,CC(=O)NC[C@H]1CN(c2ccc(/C=C(\Br)c3cccc(CO)c3)c(F)c2)C(=O)O1,0.5 µg/mL
7,CC(=O)NC[C@H]1CN(c2ccc(/C=C(\Br)c3cncc(C#N)c3)c(F)c2)C(=O)O1,< 0.125 µg/mL
8,CC(=O)NC[C@H]1CN(c2ccc(/C=C(\Br)c3ccccc3)c(F)c2)C(=O)O1,16 µg/mL
9,CC(=O)NC[C@H]1CN(c2ccc(N3CCOCC3)c(F)c2)C(=O)O1 [LINEZOLID],2 µg/mL
